Screens: PubChem, Johns Hopkins Ion Channel Center
An excerpt weighted towards active compounds, which were near 2.3% of everything screened.
TRPC6 act: activators of mouse TRPC6 channel | Q61143 | HEK293-TRPC6 membrane potential dye fluorescence; hits give high values | B-score at 10 µM | 310,000 compounds, 0.13% hits | AID 2550;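 active = B-score of the integrated fluorescence ratio above library mean plus 3 SD, and starting fluorescence ratio within library mean plus 5 SD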;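 also: higher score means more depolarization so channel activation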
Target sequence (Q61143 whole entry, looked up): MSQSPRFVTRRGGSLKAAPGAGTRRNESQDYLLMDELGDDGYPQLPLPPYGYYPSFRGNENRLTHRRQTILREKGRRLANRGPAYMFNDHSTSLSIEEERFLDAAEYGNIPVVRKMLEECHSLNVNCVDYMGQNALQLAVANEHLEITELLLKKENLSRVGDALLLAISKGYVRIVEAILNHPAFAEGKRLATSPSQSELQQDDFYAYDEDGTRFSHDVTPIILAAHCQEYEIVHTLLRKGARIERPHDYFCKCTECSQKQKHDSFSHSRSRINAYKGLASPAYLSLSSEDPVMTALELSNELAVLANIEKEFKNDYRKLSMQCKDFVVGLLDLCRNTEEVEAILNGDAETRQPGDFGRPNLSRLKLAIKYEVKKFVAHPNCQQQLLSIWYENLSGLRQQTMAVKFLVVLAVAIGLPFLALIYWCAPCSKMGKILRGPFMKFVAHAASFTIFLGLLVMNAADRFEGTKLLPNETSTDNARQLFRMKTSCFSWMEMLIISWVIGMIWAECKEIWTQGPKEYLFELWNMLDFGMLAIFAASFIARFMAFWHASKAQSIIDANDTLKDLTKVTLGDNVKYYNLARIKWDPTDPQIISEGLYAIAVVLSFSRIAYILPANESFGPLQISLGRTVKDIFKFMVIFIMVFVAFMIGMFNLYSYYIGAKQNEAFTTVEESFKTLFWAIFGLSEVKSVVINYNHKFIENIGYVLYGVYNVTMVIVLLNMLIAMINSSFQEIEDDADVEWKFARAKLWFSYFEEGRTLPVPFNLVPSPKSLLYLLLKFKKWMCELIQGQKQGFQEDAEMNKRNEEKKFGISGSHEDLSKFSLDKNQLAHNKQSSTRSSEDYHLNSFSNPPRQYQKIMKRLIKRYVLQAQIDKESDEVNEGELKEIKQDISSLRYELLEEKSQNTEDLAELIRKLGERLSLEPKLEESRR
TRPC4 potent: allosteric potentiators of mouse TRPC4 channel; Q9QUQ5; 310,000 compounds, 0.42% hits; B-score at 10 µM; HEK293 TRPC4beta/mu-opioid, DAMGO EC20, Fluo-4 Ca2+ flux; hits give high values;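 active = B-score of calcium response area above 5 SD of library B-scores, with initial fluorescence ratio within 5 SD of library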;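 also: B-score of integrated fluorescence ratio over time as area under calcium response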
TRPC4 block: inhibitors of mouse TRPC4 channel | HEK293 TRPC4beta/mu-opioid, DAMGO-evoked Fluo4 calcium flux; hits give low values | AID 2247 | B-score at 10 µM | 300,000 compounds, 0.39% hits;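 active = B-score over 3 SD under the library average, no early fluorescence shift, positive overall ratio signal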
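Assay system: Stable TRPC4beta/mu-opioid receptor HEK293 cells | Reagent: DAMGO in two steps, submaximal then maximal | Compound dosing: Single concentration per test compound | Signal: Fluo4 Ca2+ flux fluorescence | Evaluation: Per-well B score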
TRPC4 agonist: activators of mouse TRPC4 channel | 310,000 compounds, 0.49% hits | Q9QUQ5 | HEK293 TRPC4beta/mu-opioid, Fluo4 calcium fluorescence; hits give high values | B-score at 10 µM | AID 2237;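 active = B-score above 5 SD of library B-scores, and initial fluorescence ratio not above library mean plus 5 SD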;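 also: positive B-score marks a calcium rise read as TRPC4 activation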
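Technique: kinetic Fluo4 calcium fluorescence; Test system: TRPC4beta and mu-opioid receptor HEK293 stable cells; Measure: B-scored integrated calcium fluorescence ratio; Benchmarks: low control buffer alone, high control maximal DAMGO; Schedule: 45 min room-temperature Fluo4 loading, 110 s read.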
TRPC6 inhibitor: mouse TRPC6 channel inhibition | B-score at 10 µM | Q61143 | HEK293-TRPC6, membrane potential dye, ACh-evoked depolarization; hits give low values | 310,000 compounds, 1.1% hits | AID 2553;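 active = B-score under library mean minus 3 SD, initial fluorescence not abnormally high, positive integrated signal ratio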;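 also: B-score derived from integrated fluorescence ratio over the kinetic read; more negative B-score means stronger inhibition of depolarization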
TRPC4 spec 2: mouse TRPC4 off-target activity of TRPC6 inhibitors, second screen; HEK293 TRPC4/MOR, membrane potential dye fluorescence; channel activated by saturating DAMGO dose; shares compounds with TRPC6 inhibitor; inhibition, % at 10 µM; 920 compounds, 42% hits;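 active = compounds whose fluorescence signal differed from control wells by over 3 SD, either direction, in both duplicate plates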
TRPC4 spec: mouse TRPC4 off-target activity of TRPC6 inhibitors; 920 compounds, 61% hits; AID 2777; HEK293 TRPC4/mu-opioid, membrane potential fluorescence; shares compounds with TRPC6 inhibitor; activity change, negative = inhibition, % at 10 µM;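 active = rise or fall in signal beyond 3 SD of buffer-only wells in both replicate plates, either sign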;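 also: integrated kinetic ratio of fluorescence range over baseline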
HEK293 MPD ctr 2-1: parental HEK293 nonspecific activity of TRPC6 inhibitors, second screen | shares compounds with TRPC6 inhibitor | parental HEK293 membrane potential dye fluorescence; maximal acetylcholine challenge after compound addition | signal change vs control, % at 10 µM | 920 compounds, 31% hits | AID 2779;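 active = membrane potential signal moving either way by over 3 SD of the maximum-effect control, in both duplicate plates, meaning non-specific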
HEK293 MPD ctr-1: counter-screen for TRPC6 inhibitors: effect in parental HEK293 cells; shares compounds with TRPC6 inhibitor; parental HEK293 membrane potential dye fluorescence; membrane potential signal change, % at 10 µM; 920 compounds, 60% hits;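 active = membrane potential signal shifting up or down by more than 3 SD of buffer-only wells, on both duplicate plates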
HEK293 MPD ctr-2: counter-screen for TRPC6 modulators: effect in parental HEK293 cells; shares compounds with TRPC6 inhibitor; membrane potential dye fluorescence; membrane potential signal change, % at 10 µM; 2,400 compounds, 51% hits; AID 488924;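 active = membrane potential signal moves up or down beyond 5 SD from buffer-only wells, on both duplicate plates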
HEK293 MPD ctr 2-2: second check of TRPC6 modulator effects in parental HEK293 cells. shares compounds with TRPC6 inhibitor. membrane potential dye fluorescence; after compound, maximal acetylcholine stimulation. inhibition, % at 10 µM. 2,400 compounds, 14% hits. AID 488926;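 active = membrane potential signal drops by more than 5 SD from the mean control signal, in both duplicate plates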;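 also: plate controls were acetylcholine ECmax control wells for no effect and buffer only wells for full effect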
TRPC4/MOR mod: selectivity of TRPC6 modulators against mouse TRPC4. AID 488927. shares compounds with TRPC6 inhibitor. percent change from control (negative = decrease, positive = increase), % at 10 µM. HEK293 TRPC4/mu-opioid, membrane potential fluorescence. 2,400 compounds, 69% hits;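 active = membrane potential signal moved up or down beyond 5 SD of buffer control wells, in both duplicate plates, actives on both sides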;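 also: plate controls were assay buffer wells for no effect and DAMGO maximal-effect wells for full effect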
TRPC4/MOR inh 2: second selectivity test of TRPC6 modulators against mouse TRPC4; inhibition, % at 10 µM; shares compounds with TRPC6 inhibitor; 2,400 compounds, 55% hits; HEK293 TRPC4/mu-opioid, membrane potential dye fluorescence; stimulated with maximal-effect DAMGO; AID 488928;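 active = drop in membrane potential signal beyond 5 SD of the control wells in both duplicate plates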;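 also: TRPC4 counter screen for TRPC6 hits run under conditions tuned for TRPC6 not TRPC4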
TRPC6 inh conf: mouse TRPC6 inhibitor confirmation; shares compounds with TRPC6 inhibitor; HEK293-TRPC6, membrane potential dye, ACh-evoked depolarization; inhibition, % at 10 µM; 3,300 compounds, 43% hits; AID 488960;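 active = fluorescence ratio falls more than 5 SD below the full-stimulation control mean, in both duplicate runs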;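 also: integrated fluorescence ratio of peak minus minimum over baseline after agonist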
TRPC6 act confirm: confirmation of mouse TRPC6 activators; shares compounds with TRPC6 inhibitor; HEK293-TRPC6 membrane potential dye fluorescence, FDSS; activation, % at 10 µM; 2,800 compounds, 11% hits; AID 488961;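 active = ratio signal rise beyond 5 SD above unstimulated control wells' mean, seen in both duplicate runs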;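 also: plate controls were buffer EC0 wells for no effect and acetylcholine ECmax response for full effect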
* = called active by the depositor; i = inactive; · = no result given; + = active, no number.

SMILES	TRPC6 act	TRPC4 potent	TRPC4 block	TRPC4 agonist	TRPC6 inhibitor	HEK293 MPD ctr-2	HEK293 MPD ctr 2-2	TRPC4/MOR mod	TRPC4/MOR inh 2	TRPC6 inh conf	TRPC6 act confirm	others
COc1ccc(C2Nc3ccccc3C(=O)N2Cc2ccco2)cc1COc1ccccc1F (configuration not stated)	i	i	i	i	i	·	·	·	·	·	·
COc1ccc2c(c1)CCCN2C(N)=Nc1ccc(Cl)cc1	i	i	i	i	-6.5*	114%*	i	16%*	69%*	i	·
CCN1CCN(c2ccc(S(=O)(=O)N3CCCCC3)cc2NC(=O)COc2ccc(Cl)cc2)CC1	i	i	i	i	i	·	·	·	·	·	·
CCOC(=O)N1CCC(N2Cc3cccc(C(=O)N4CCN(c5cccc(Cl)c5)CC4)c3C2=O)CC1	i	i	i	i	-6.3*	100%*	i	22%*	i	42%*	·
CCOC(=O)c1nc2cc3n(c(CC(C)C)c-2c1C)CC(C)=C3C	i	i	i	i	-6.4*	-87%*	69%*	-20%*	54%*	49%*	i
COc1ccc(NC(=S)N2CCCC(c3nc4ccc(C)cc4[nH]3)C2)cc1 (configuration not stated)	i	i	i	i	-6.5*	i	i	i	i	i	i
CCOC(=O)c1ccc(/C=C2/C=C(c3ccccc3)N(c3ccc(Cl)c(C(=O)O)c3)C2=O)cc1	36*	i	i	72*	i	+	i	377%*	i	i	686%*
Cc1oc(-c2ccc(Cl)cc2)nc1CN1CCC(C(=O)N2CCc3ccccc3C2)CC1	14*	15*	i	i	i	202%*	i	32%*	62%*	i	80%*
O=C(CCCc1ccccc1)Nc1nccs1	i	i	i	i	i	·	·	·	·	·	·
O=C(N/N=C/c1sc2ccccc2c1O)c1cccc2ccccc12	22*	i	i	45*	i	834%*	+	121%*	42%*	·	251%*
Cc1cccc(NC(=O)CSc2nnc(CNC(=O)c3ccco3)o2)c1	i	i	i	i	i	·	·	·	·	·	·
O=C(COc1ccc(Cl)cc1Cl)NNC(=S)NCc1ccco1	i	i	i	i	-5.4*	i	i	i	i	i	i
Cc1ccc2nc3c(cc(C(=O)NCc4ccco4)c(=N)n3C3CCCC3)c(=O)n2c1	i	i	i	i	i	·	·	·	·	·	·
Cc1cc(C)cc(-n2c(C)cc(/C=N/NC(=O)CSc3ncccn3)c2C)c1	i	i	i	i	-9.9*	·	·	·	·	i	i	TRPC4 spec 2=i;TRPC4 spec=i;HEK293 MPD ctr 2-1=i;HEK293 MPD ctr-1=i
COc1cccc(C2=Nc3cccc4cccc(c34)N2)c1	i	i	i	i	-8.1*	-94%*	i	-26%*	74%*	52%*	i
S=C1N(c2ccccc2)C(c2ccc(Cl)cc2)N2CCCN12 (configuration not stated)	i	i	i	i	-8.7*	·	·	·	·	68%*	i	TRPC4 spec 2=i;TRPC4 spec=i;HEK293 MPD ctr 2-1=30%*;HEK293 MPD ctr-1=i
CC1=C(C(=O)OC2CCC(C)CC2)C(c2ccc(O)c([N+](=O)[O-])c2)NC(=O)N1 (configuration not stated)	i	i	i	i	i	·	·	·	·	·	·
CCCn1c(SCC(=O)N2c3ccc(F)cc3CCC2C)nnc1-c1ccccn1 (configuration not stated)	i	i	i	i	i	·	·	·	·	·	·
COC(c1ccccc1)c1nnc(CCC(=O)N(C)Cc2cccc(-n3cccn3)c2)o1 (configuration not stated)	16*	i	i	i	i	i	i	8.5%*	i	i	i
COCc1cc(C)n(CC(=O)Nc2cc(C)cc(C)c2)c(=O)c1C#N	i	i	i	i	i	·	·	·	·	·	·
Cc1cc(C)n(-c2nc(NCCN(C)C)c3c4c(sc3n2)COC(C)(C)C4)n1	i	i	i	i	-5.4*	i	i	-13%*	44%*	i	i
COc1ccc(-n2cnnc2SCc2csc(-c3ccccc3)n2)cc1	i	i	i	i	-5.2*	i	i	14%*	i	43%*	·
Cc1cccc(-n2cc(C(=O)O)c(=O)cc2C)c1	i	i	i	i	i	·	·	·	·	·	·
O=C(CN1CCCC1)N1c2ccccc2Sc2ccc(C(F)(F)F)cc21	i	i	i	i	-5.6*	i	i	12%*	i	53%*	·
Nc1cc(Cl)ccc1N1CCCCCC1	i	i	i	i	i	·	·	·	·	·	·
COc1ccc(N2CC(C(=O)N3CCN(c4ccccc4OC)CC3)CC2=O)cc1 (configuration not stated)	i	i	i	i	i	·	·	·	·	·	·
Cc1cc(NC(=O)CCC(=O)N(C2CC2)C2(C(=O)NC3CCCC3)CCC(C)CC2)no1 (configuration not stated)	i	i	i	i	-5.1*	i	i	18%*	i	i	·
CCOC(=O)c1sc(=S)n(-c2ccccc2)c1SC	i	i	i	i	i	·	·	·	·	·	·
O=C(CN1C(=O)CCC1=O)Nc1cccc(NC(=O)CN2C(=O)CCC2=O)c1	i	i	i	i	i	·	·	·	·	·	·
O=C1CC(c2ccc(O)cc2)Oc2cc(O)cc(O)c21 (configuration not stated)	i	i	i	i	i	·	·	·	·	·	·
